According to ChEMBL document CHEMBL3792361, “Design and Synthesis of Benzimidazoles As Novel Corticotropin-Releasing Factor 1 Receptor Antagonists” (J Med Chem, 2016):
pIC50: −log10 of the molar value. Converted amounts (≈) assume the structure as drawn. The source made the active and inactive calls. The calls are words filed in the database; no cut-off is given here.

Assays:
[1] = target: T1, Corticotropin-releasing factor receptor 1 (Homo sapiens, UniProt P34998); assay: Displacement of [125I]-CRF from human CRF1 receptor expressed in CHO cellular membrane fraction after 1.5 hrs by liquid scintillation counting method; format: cell-based
T1 sequence (P34998 whole entry): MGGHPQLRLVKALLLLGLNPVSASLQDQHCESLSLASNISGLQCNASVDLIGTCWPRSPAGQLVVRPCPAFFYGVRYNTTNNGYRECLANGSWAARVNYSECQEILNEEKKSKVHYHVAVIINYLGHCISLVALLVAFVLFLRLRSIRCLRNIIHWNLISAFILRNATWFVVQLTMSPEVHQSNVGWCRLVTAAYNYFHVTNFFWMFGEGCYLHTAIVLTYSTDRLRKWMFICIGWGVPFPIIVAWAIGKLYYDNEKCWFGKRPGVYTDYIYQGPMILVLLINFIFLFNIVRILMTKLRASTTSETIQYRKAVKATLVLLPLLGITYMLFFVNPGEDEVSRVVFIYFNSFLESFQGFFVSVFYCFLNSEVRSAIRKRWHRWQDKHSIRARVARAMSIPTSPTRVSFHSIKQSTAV

[2] = Cytotoxicity against human HepG2 cells assessed as rate of ATP content at 30 uM after 1 day by ATPLite-M assay relative to control; format: cell-based; conditions: read-out: Activity
[3] = Octanol-water partition co-efficient, log D of the compound at pH 7.4 by HPLC analysis; format: physicochemical
[4] = test system: Mus musculus; assay: Ex vivo inhibition of [125I]-CRF binding to CRF1 receptor in mouse frontal cortex at 60 mg/kg, po after 1 hr by gamma scintillation counting method; format: functional
Summary of the method: (§1)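 Compound suspended in 0.5% methyl cellulose in water and dosed orally (10 mL/kg), 5 mice/group. Incubated with 100 pM ovine 125I-CRF at rt for 2 h, then GF/C filtration.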

[5] = test system: Mus musculus; assay: Ex vivo inhibition of [125I]-CRF binding to CRF1 receptor in mouse pituitary gland at 60 mg/kg, po after 1 hr by gamma scintillation counting method; format: functional; summary of the method: as §1
[6] = test system: Mus musculus; assay: Suppression of stress-induced activation of hypothalamus-pituitary-adrenocortical axis in mouse assessed as reduction of plasma ATCH level at 60 mg/kg, po after 1 hr by immunoradiometric assay; format: functional, organism-based
Summary of the method: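 Mice dosed orally with compound suspended in 0.5% methyl cellulose (10 mL/kg) 1 h before test. PBS given icv (5 µL/mouse); blood taken by decapitation 0.5 h later. Plasma separated by centrifugation at 4°C; ACTH measured by immunoradiometric assay. Mean ± SEM, n = 10, Dunnett's test vs vehicle.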

[7] = target: T2, Corticotropin-releasing factor receptor 2 (Homo sapiens) (UniProt Q13324); assay: Binding affinity to human CRF2beta receptor up to 10 uM
T2 sequence (whole entry): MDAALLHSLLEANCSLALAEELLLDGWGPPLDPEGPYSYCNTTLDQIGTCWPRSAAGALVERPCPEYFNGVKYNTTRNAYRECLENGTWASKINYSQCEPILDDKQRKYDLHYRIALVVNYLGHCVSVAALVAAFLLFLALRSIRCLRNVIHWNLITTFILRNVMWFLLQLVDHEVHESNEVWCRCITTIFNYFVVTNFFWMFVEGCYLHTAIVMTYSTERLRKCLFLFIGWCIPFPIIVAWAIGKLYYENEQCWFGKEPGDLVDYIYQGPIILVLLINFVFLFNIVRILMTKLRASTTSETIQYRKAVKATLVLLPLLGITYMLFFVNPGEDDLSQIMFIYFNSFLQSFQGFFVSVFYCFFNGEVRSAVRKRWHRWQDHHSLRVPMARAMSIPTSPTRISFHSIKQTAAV

[8] = Solubility of the compound in pH 6.8 phosphate buffer with bile acid by HPLC analysis; format: physicochemical
Summary of the method: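 DMSO stock of compound added to pH 6.8 phosphate buffer containing bile acid. After incubation, precipitate removed by filter-plate filtration; dissolved compound in filtrate quantified by HPLC.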

[9] = target: T2, Corticotropin-releasing factor receptor 2 (Homo sapiens); assay: Binding affinity to human CRF2alpha receptor up to 10 uM
[10] = test system: Mus musculus; assay: Ex vivo inhibition of [125I]-CRF binding to CRF1 receptor in mouse olfactory bulb at 60 mg/kg, po after 1 hr by gamma scintillation counting method; format: functional; summary of the method: as §1
[11] = test system: Mus musculus; assay: Ex vivo inhibition of [125I]-CRF binding to CRF1 receptor in mouse pituitary gland at 20 mg/kg, po after 1 hr by gamma scintillation counting method; format: functional; summary of the method: as §1
[12] = test system: Mus musculus; assay: Ex vivo inhibition of [125I]-CRF binding to CRF1 receptor in mouse olfactory bulb at 20 mg/kg, po after 1 hr by gamma scintillation counting method; format: functional; summary of the method: as §1
[13] = test system: Mus musculus; assay: Ex vivo inhibition of [125I]-CRF binding to CRF1 receptor in mouse frontal cortex at 20 mg/kg, po after 1 hr by gamma scintillation counting method; format: functional; summary of the method: as §1

Compound | pIC50 [1] | viability at 24 h, 30 µM [2] [%] | further results
COCCN(CCOC)c1cccc2nc(Nc3c(C)cc(Br)cc3OC)n(C)c12 | 7.19 | 92 | 
CCCN(CCC)c1cccc2nc(Nc3c(C)cc(C)cc3C)oc12 | 6.00 | 65 | 
CCCN(CCC)c1cccc2nc(Nc3c(C)cc(Cl)cc3C(C)C)n(C)c12 | 7.66 | 28 | logD [3]: 5.96
CCN(c1cccc2nc(Nc3c(C)cc(Br)cc3OC)n(C)c12)C(C)C | 7.96 | 87 | 
CCCN(CCC)c1c(Cl)cc(Cl)c2nc(Nc3c(C)cc(Cl)cc3OC)n(C)c12 | 6.77 | 72 | 
CCCN(CCC)c1c(Cl)ccc2nc(Nc3c(C)cc(Cl)cc3OC)n(C)c12 | < 5.00 | 86 | 
CCCN(CCC)c1cccc2nc(Nc3c(C)cccc3C)n(C)c12 | 6.85 | 72 | 
CCCN(CCC)c1ccc(Cl)c2nc(Nc3c(C)cc(Cl)cc3OC)n(C)c12 |  |  | inhibition in vivo at 60 mg/kg [4]: 86%; inhibition in vivo at 60 mg/kg [5]: 101%; Activity [6]: Active; Activity [7]: inactive; solubility [8]: 33 µg/mL (≈ 75.8 µM); Activity [9]: inactive; inhibition in vivo at 60 mg/kg [10]: 83%
CCCN(CCC)c1cccc2nc(Nc3c(C)cc(C)cc3C)[nH]c12 | 5.60 | 41 | 
CCCCN(CCCC)c1cccc2nc(Nc3c(C)cc(Br)cc3OC)n(C)c12 | 7.85 | 90 | 
CCN(CC)c1ccc(Cl)c2nc(Nc3c(C)cc(Cl)cc3OC)n(C)c12 |  | 76 | 
CCCN(CCC)c1cccc2nc(Nc3ccc(C)cc3C)n(C)c12 | 7.08 | 79 | 
CCCN(CCC)c1cccc2nc(Nc3c(C)cc(C)cc3C)n(C)c12 | 7.82 | 89 | logD [3]: 5.23
CCCN(CCC)c1cccc2nc(Nc3c(C)cc(C)cc3C)n(-c3ccccc3)c12 | 5.66 | 32 | logD [3]: 6.31
CCCN(CCC)c1cccc2nc(Nc3c(C)cc(C)cc3C)n(C(C)C)c12 | 7.01 | 10 | logD [3]: 5.9
CCCN(CCC)c1cccc2nc(Nc3c(C)cc(C)cc3C)sc12 | 7.11 | 75 | 
CCCN(CCC)c1cccc2nc(Nc3c(C)cc(Br)cc3OC)n(C)c12 | 7.92 | 82 | logD [3]: 5.39
CCCN(CCC)c1cc(C)nc2c(-c3cnc(N(C)C)cc3C)c(C)nn12 |  | 51 | inhibition in vivo at 20 mg/kg [11]: 98%; inhibition in vivo at 20 mg/kg [12]: 95%; inhibition in vivo at 20 mg/kg [13]: 96%

The next lines start with results.

pIC50 [1] | Compound | viability at 24 h, 30 µM [2] [%] | further results
7.89 | CCN(CC)c1cccc2nc(Nc3c(C)cc(Br)cc3OC)n(C)c12 | 93 | 
7.85 | CCCN(CCC)c1cccc2nc(Nc3c(C)cc(Cl)cc3OC)n(C)c12 |  | 
7.89 | CCN(CC)c1ccc(C#N)c2nc(Nc3c(C)cc(Cl)cc3OC)n(C)c12 | 81 | 
7.89 | CCN(CC)c1ccc(OC)c2nc(Nc3c(C)cc(Cl)cc3OC)n(C)c12 | 5 | 
7.85 | CCCN(CCC)c1ccc(C#N)c2nc(Nc3c(C)cc(Cl)cc3OC)n(C)c12 | 83 | 
< 5.00 | CCN(CC)c1ccc(-c2ccccc2)c2nc(Nc3c(C)cc(Cl)cc3OC)n(C)c12 | 92 | 
8.12 | CCN(CC)c1ccc(C)c2nc(Nc3c(C)cc(Cl)cc3OC)n(C)c12 | 72 | 
